# Variants at the floor of the assay were thinned out.
# B1: tRNA (parent)
# chain: GUUCCGUUGGCGUAAUGGUAACGCGUCUCCCUCCUAAGGAGAAGACUGCGGGUUCGAGUCCCGUACGGAACG
# Variants of: B1
# Assay: yeast fitness relative to wild type (ratio to wild type); higher = fitter; tRNA-Arg(CCU), competitive growth, 37 C, YPD
# How it was run: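 Variants of the tRNA-Arg(CCU) gene, chemically synthesised with a 3% per-site mutation rate at 69 sites, were placed at the native genomic locus in Saccharomyces cerevisiae. The pooled strains were competed in YPD at 37°C for 24 hours in six parallel replicates. Gene amplicons from the start population and from each end population were read by 100-nucleotide paired-end sequencing. Darwinian fitness relative to wild type came from changes in genotype frequencies; genotypes needed ≥ 100 starting reads, and estimates < 0.5 were set to 0.5.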
row,Variant,yeast fitness
1,GUUCCGUUGGCGUUAUGGUAACGCGUCACCCUCCUAAGGAGAAGACUGCGAGUUCGAGUCCCGUACGGAACG,≤ 0.5
2,GUUCCGUUGGCGUUAUGGUAACGCGUCACCCUCCUAAGGAGAAGACUGCGGGUUCCAGUCCCGUACUGAACG,≤ 0.5
3,GUUCCGUUGGCGUUAUGGUAACGCGUCUCCCCCCUAAGGCGAAGACUGCGGGUUCGAGUCCCGUACAGAACG,0.529
4,GUUCCGUUGGCGUUAUGGUAACGCGUCUCCCUCCCAUGGAGAAGACUGCGGGUUCGAGUCCCGUACGGAACG,≤ 0.5
5,GUUCCGUUGGCGUUAUGGUAACGCGUCUCCCUCCCAAGGAGAAGACUGCGGGUUAGAGUACCGUACGGAACG,≤ 0.5
6,GUUCCGUUGGCGUUAUGGUAACGCGUCUCCCUCCCAAGGAGAAGACUGCGGGUUGGAGUCGCGUAUGGAACG,≤ 0.5
7,GUUCCGUUGGCGUUAUGGUAACGCGUCUCCCUCCCAAGGAGAAGACUGCGGGUUCGAGUCCCGUAGGGAACG,≤ 0.5
8,GUUCCGUUGGCGUUAUGGUAACGCGUCUCCCUCCCAAGGAGAAGACUGCGGGGUCGAGUCCCGUAGGGAACG,≤ 0.5
9,GUUCCGUUGGCGUUAUGGUAACGCGUCUCCCUCCGAAGGAGAAGACUGCGGGUUCGAGUCCGGUACGGAACG,≤ 0.5
10,GUUCCGUUGGCGUUAUGGUAACGCGUCUCCCUCCUAAGGAGAAGACAGCGGGUUCAAGUCCCGUACGGAACG,≤ 0.5
11,GUUCCGUUGGCGUUAUGGUAACGCGUCUCCCUCCUAAGGAGAAGACUGCGGGUCCGAGUCCUGUACGGAACG,≤ 0.5
12,GUUCCGUUGGCGUUAUGGUAACGCGUCUCCCUCCUAAGGAGAAGACUGCGGGUCCGAGUCCUGUACGCAACG,≤ 0.5
13,GUUCCGUUGGCGUUAUGGUAACGCGUCUCCCUCCUAAGGAGAAGACUGCGGGUUCGAGACCCGUACAGAACG,0.578
14,GUUCCGUUGGCGUUAUGGUAACGCGUCUCCCUCCUAAGGAGAAGACUGCGGGUUCGAGCCCCGUACGGACCG,≤ 0.5
15,GUUCCGUUGGCGUUAUGGUAACGCGUCUCCCUCCUAAGGAGAAGACUGCGGGUUCGAGGCCCGUUCGGAACG,0.547
16,GUUCCGUUGGCGUUAUGGUAACGCGUCUCCCUCCUAAGGAGAAGACUGCGGGUUCGAGUCCCGCACGGAACG,0.71
17,GUUCCGUUGGCGUACUGGUAACGCGUCUCCCUCCUAAGGAGAAGACUGCGGGUUCGAGUCCCGUACGGAACG,0.904
18,GUUCCGUUGGCGUACUGGUCUCGCGUCUCUCUCCUAAGGUGAAGACUGCGGGUUCGAGUCCCGUACGGAACG,≤ 0.5
19,GUUCCGUUGGCGUACUGGUCACGCGUCUCCCUCCUAAGGAGAAGACUGCGGGUUCGAGUCCCGUUCGGAACG,≤ 0.5
20,GUUCCGUUGGCGUACUGGUCACGCGUCUCCCUUUUAAGGAGAAGACUGCGGGUUCGAGUCGCGUACGGAACG,≤ 0.5
21,GUUCCGUUGGCGUACUGGUCACGCGUCUCCCUCCUAAGGAGAAGACUGCGGGUUUGAGUCCCGUACGGAACG,≤ 0.5
22,GUUCCGUUGGCGUACUGGUGACGCGUCUCCCUCCUAAGGAGAAGACUGCGGGUUCGAGUCCCGUUCGGGACG,≤ 0.5
23,GUUCCGUUGGCGUACUGGUGACGCGUCUCCAUCCUAAGGAGAAGACUGCGGGUUCGAGCCCCGUACGGGACG,≤ 0.5
24,GUUCCGUUGGCGUACUGGUGACGCGUCUCCCUACUCAGGAGAAGACAGCGGGUUCGAGUCCCGUACGGAACG,≤ 0.5
25,GUUCCGUUGGCGUACUGGUGACGCGUCUCCCUCCUAAGGAGAAGACUGCGGGUUCGAGUCUUGUACGGGACG,0.764

row,Variant,yeast fitness
1,GUUCCGUUGGCGUACUGGUGACGCGUCUCCCUCCUAAGGAGAAGACUGCGAGUUGGAGUCCCGUACGGAACG,0.532
2,GUUCCGUUGGCGUACUGGUACCGCGUGUCCCUCCUAAGGAGAAGACUGCGGGUUCGAGUCCUGUACGGAACG,0.534
3,GUUCCGUUGGCGUACUGGUACCGCGUCUCCCUCUUAUGGAGAAGACUGCGGGUUCGAGUCCCGUACGGAACG,≤ 0.5
4,GUUCCGUUGGCGUACUGGUAGCGCGUCUCCCUCCUAAGGAGAAGACUGCGGGUUCGAGUCCCGUACGGAACG,0.58
5,GUUCCGUUGGCGUACUGGUAGUGCGUCUCCCUCCUAAGGAGAUGACUGCGGGUUCGUGUCCCGUACGGAACG,≤ 0.5
6,GUUCCGUUGGCGUACUGGUAGUGCGUCUCCCUCCUAAGGAGAAGACCGCGGGUUCGAGUCCCGUACGGAACG,≤ 0.5
7,GUUCCGUUGGCGUACUGGUAUCGUGUCUCCCUCCUAAGGAGAAGACUGCGGGUUCGAGUCCCGUACGGAACG,≤ 0.5
8,GUUCCGUUGGCGUACUGGUAUCACGUCUCCCUCCUAAGGAGAAGACUGCGGGUUCGAGUCCCGUACGGAACG,≤ 0.5
9,GUUCCGUUGGCGUACUGGUAACGCGUCUCCCUCCUCACGAGAAGACUGCGGAUUCGAGUCCCGUACGGAACG,≤ 0.5
10,GUUCCGUUGGCGUACUGGUAACGCGUCUCCCUCCUCAGGAGAAGACUACGGGUUCGAGUCCCGUACGGAACG,0.516
11,GUUCCGUUGGCGUACUGGUAACGCGUCUCCCUCCUCAGGAGAAGACUACGGGUUCGAGUCCCGUACAGAACG,0.541
12,GUUCCGUUGGCGUACUGGUAACGCGUCUCCCUCCUGAGGAGAAGACUGCGGGUUCGAGUCCCGUACGGAACG,0.888
13,GUUCCGUUGGCGUACUGGUAACGCGUCUCCCUCCUGAGGAGAAGACUGUGGGUUCGAGUCCCGUACUGAACG,0.632
14,GUUCCGUUGGCGUACUGGUAACGCGUCUCCCUCCUGAGCAGAAGACUGCGGGUUUGAGUCCCGUAUGGAACG,≤ 0.5
15,GUUCCGUUGGCGUACUGGUAACGCGUCUCCCUCCUGAGGAGAAGACUGCGGGUUCAAGUCUCGUACGGAACG,≤ 0.5
16,GUUCCGUUGGCGUACUGGUAACGCGUCUCCCUCCUGAGGAGAAGACCGCGGGUUAGAGUCCCGUACGGUACG,0.538
17,GUUCCGUUGGCGUACUGGUAACGCGUCUCCCUCCUUGGGAGAAGACUGCGGGUUCGAGUCCCGUCCGGAACG,≤ 0.5
18,GUUCCGUUGGCGUACUGGUAACGCGUCUCCCUCCUUAGGAGAAGACUGUGGGUUCGAGUCCCGUCCGGAACG,≤ 0.5
19,GUUCCGUUGGCGUACUGGUAACGCGUCUCCCUCCUUAGGAGAAGACUGCGGGUUAGAGUCCCGUUCGGAACG,≤ 0.5
20,GUUCCGUUGGCGUACUGGUAACGCGUCUCCCUCCUUAGGAGAAGACUGCGGGUUCGAGUCACGUACGGAACG,≤ 0.5
21,GUUCCGUUGGCGUACUGGUAACGCGUCUCCCUCCUACGGAGAAGACUGCGGGUUCGAGCCCCGUACGGAACG,0.814
22,GUUCCGUUGGCGUACUGGUAACGCGUCUCCCUCCUAUGGAGAAGACUGCGGGUUCGAGUCCCGUACGGAACG,0.624
23,GUUCCGUUGGCGUACUGGUAACGCGUCUCCCUCCUAAGGCGAAGACUGGGGGUUCGAGUCCCGUACGGAACG,≤ 0.5
24,GUUCCGUUGGCGUACUGGUAACGCGUCUCCCUCCUAAGGCGAAGACUGCGGGUCCGAGUCCCGUACGGAACG,≤ 0.5
25,GUUCCGUUGGCGUACUGGUAACGCGUCUCCCUCCUAAGGGGAAGACUGCGGGCUCGAGUCCCGUACGGAACG,≤ 0.5

row,Variant,yeast fitness
1,GUUCCGUUGGCGUACUGGUAACGCGUCUCCCUCCUAAGGUGAAGACUGCGGGUUCGAGUCCCGUACGGAUCG,0.563
2,GUUCCGUUGGCGUACUGGUAACGCGUCUCCCUCCUAAGGAGGAGACUGCGGGUUCGAGUCCCGUACGGAACG,0.76
3,GUUCCGUUGGCGUACUGGUAACGCGUCUCCCUCCUAAGGAGGAGACUGAGGGUUCGAGUCCCGUACGGAACG,0.605
4,GUUCCGUUGGCGUACUGGUAACGCGUCUCCCUCCUAAGGAGGAGACUGAGGGUUCCAGUCCCGUACUGAACG,≤ 0.5
5,GUUCCGUUGGCGUACUGGUAACGCGUCUCCCUCCUAAGGAGACGACUGCGGGUUCGAGUCCCGUACGGAACG,0.609
6,GUUCCGUUGGCGUACUGGUAACGCGUCUCCCUCCUAAGGAGACGACUCCGGGUUCGAGUCCCGUACGGAACG,0.544
7,GUUCCGUUGGCGUACUGGUAACGCGUCUCCCUCCUAAGGAGACGACUGCGGGUUCGAAUCCCGUACGGAACG,≤ 0.5
8,GUUCCGUUGGCGUACUGGUAACGCGUCUCCCUCCUAAGGAGAUGACUGCGGGUUCGAGUCCCGUGCGGAACG,0.583
9,GUUCCGUUGGCGUACUGGUAACGCGUCUCCCUCCUAAGGAGAUGAAUGCGGGUUCGAGUCCCGUACGGAACG,0.502
10,GUUCCGUUGGCGUACUGGUAACGCGUCUCCCUCCUAAGGAGAUGACUGGGGGUUCGAGUCCCGUACGGAACG,0.515
11,GUUCCGUUGGCGUACUGGUAACGCGUCUCCCUCCUAAGGAGAAGCCUGCGGGUUCGAGUCCCGUACGGAACG,0.587
12,GUUCCGUUGGCGUACUGGUAACGCGUCUCCCUCCUAAGGAGAAGGCUGCGGGUUCGAGUCCCGUACGGAACG,0.583
13,GUUCCGUUGGCGUACUGGUAACGCGUCUCCCUCCUAAGGAGAAGACUGCGGGUUCGGGUCCCGUACGGAACG,0.812
14,GUUCCGUUGGCGUACUGGUAACGCGUCUCCCUCCUAAGGAGAAGACUGCGGGUUCGAGUCCCGUGCGGAACG,0.829
15,GUUCCGUUGGCGUACUGGUAACGCGUCUCCCUCCUAAGGAGAAGACUGCGGGUUCGAGUCCCGUACGGGACG,0.877
16,GUUCCGUUGGCGUACUGGUAAAGCGUCUCCCUCCUAAGGAGCAGAAUGCGGGUUCGAGUCCCGUUCGGAACG,≤ 0.5
17,GUUCCGUUGGCGUACUGGUAAAGCCUCACCCUCCUUAGGAGAAGACUGCGGGUUCGAGUCCCGUACGGAGCG,≤ 0.5
18,GUUCCGUUGGCGUACUGGUAAGGCGUCUCCCUCCUAAGGAGACGACUGCGGGUUCGAGUCCCGUACGGAACG,≤ 0.5
19,GUUCCGUUGGCGUACUGGUAAUGCGUCUCCCUCCUAAAGAGAAGACUGCGGGUUGGAGUCCCGUACGGAACG,≤ 0.5
20,GUUCCGUUGGCGUACUGGUAAUGCGUCUCCCUCCUAAGGAGAAGACUGCGGGUACGAGUCCCGUACGGAACG,0.636
21,GUUCCGUUGGCGUACUGGUAACGAGUCUCCCUCCUAAGGAGAAGACUGCGGGUUCGAGUCCCGUACGGAACG,≤ 0.5
22,GUUCCGUUGGCGUACUGGUAACGGGUCUCCCUCCUACGGAGAAGACUGCGGGUUCGAGUUCCGUACGGAACG,≤ 0.5
23,GUUCCGUUGGCGUACUGGUAACGGGUCUCCCUCCUAAGGAGAAGACUGCGGGUUCGAGUCCCGUACGGUACG,0.533
24,GUUCCGUUGGCGUACUGGUAACGGGUCUCCCUCUUAAGGAGAGGACUGCGGGUUCGAGUCCCGUACGGAACG,≤ 0.5
25,GUUCCGUUGGCGUACUGGUAACGUGUCUCCCUCCUAAGGAGAAGACUGCGGGUUCGAGUCCCGUACGGAACG,0.601

# From the RNAGym collection of RNA variant scans (doi:10.1126/science.aae0568)
